Reference: ChEMBL document CHEMBL1914298, “Synthesis and inhibition study of monoamine oxidase, indoleamine 2,3-dioxygenase and tryptophan 2,3-dioxygenase by 3,8-substituted 5H-indeno[1,2-c]pyridazin-5-one derivatives” (Eur J Med Chem, 2011)
Active and inactive are the calls of the source. No cut-off for these calls is given here.

Columns and labels:
[1] = target: T1, MAO-A (amine oxidase [flavin-containing] A) (Homo sapiens, UniProt P21397); experiment: (§1) Inhibition of human recombinant MAOA expressed in baculovirus-infected BTI insect cells at 10 uM after 1 hr by MAO-GLO two-step bioluminescence assay
T1 sequence (P21397 whole entry): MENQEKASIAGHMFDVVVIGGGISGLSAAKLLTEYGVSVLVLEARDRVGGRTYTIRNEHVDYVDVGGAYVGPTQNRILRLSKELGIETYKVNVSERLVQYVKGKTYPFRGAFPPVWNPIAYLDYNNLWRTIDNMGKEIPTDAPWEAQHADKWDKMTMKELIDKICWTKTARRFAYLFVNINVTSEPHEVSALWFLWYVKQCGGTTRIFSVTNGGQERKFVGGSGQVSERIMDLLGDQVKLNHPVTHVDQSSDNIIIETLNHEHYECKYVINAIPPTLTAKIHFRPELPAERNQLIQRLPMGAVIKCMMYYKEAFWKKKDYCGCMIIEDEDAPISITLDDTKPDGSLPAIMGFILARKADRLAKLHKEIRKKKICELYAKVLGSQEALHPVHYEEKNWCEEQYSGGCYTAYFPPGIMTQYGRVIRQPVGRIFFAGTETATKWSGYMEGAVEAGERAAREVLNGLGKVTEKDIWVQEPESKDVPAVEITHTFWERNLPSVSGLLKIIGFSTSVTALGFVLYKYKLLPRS
Outline: (§2)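 Recombinant human MAO-A or MAO-B from baculovirus-infected BTI insect cells; test compound at […], in triplicate in vitro; activity measured by luminescent method (Valley et al.); percent inhibition given as mean ± SD, n = 3.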

[2] = target: T2, MAO-B (amine oxidase [flavin-containing] B) (Homo sapiens, UniProt P27338); experiment: Inhibition of human recombinant MAOB expressed in baculovirus-infected BTI insect cells at 10 uM after 1 hr by MAO-GLO two-step bioluminescence assay; outline: as §2
T2 sequence (P27338 whole entry): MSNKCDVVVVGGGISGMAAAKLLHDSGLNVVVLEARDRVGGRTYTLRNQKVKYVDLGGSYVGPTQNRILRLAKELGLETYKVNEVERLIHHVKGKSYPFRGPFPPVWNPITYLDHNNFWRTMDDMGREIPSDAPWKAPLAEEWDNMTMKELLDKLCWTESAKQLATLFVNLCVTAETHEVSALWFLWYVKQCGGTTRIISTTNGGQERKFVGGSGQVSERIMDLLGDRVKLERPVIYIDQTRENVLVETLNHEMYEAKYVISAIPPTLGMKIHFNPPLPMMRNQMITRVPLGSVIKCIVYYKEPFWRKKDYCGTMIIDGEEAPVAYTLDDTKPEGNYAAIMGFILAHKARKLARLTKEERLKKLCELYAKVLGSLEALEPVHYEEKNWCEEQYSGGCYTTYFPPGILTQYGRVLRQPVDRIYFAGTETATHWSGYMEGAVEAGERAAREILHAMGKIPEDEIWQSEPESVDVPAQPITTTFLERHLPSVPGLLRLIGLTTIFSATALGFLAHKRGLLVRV

[3] = target: Indoleamine 2,3-dioxygenase 1 (Homo sapiens) (UniProt P14902); experiment: Inhibition of human IDO using L-tryptophan as substrate at 25 uM by colorimetric method
Chain of Indoleamine 2,3-dioxygenase 1 (Homo sapiens) (P14902 whole entry, looked up): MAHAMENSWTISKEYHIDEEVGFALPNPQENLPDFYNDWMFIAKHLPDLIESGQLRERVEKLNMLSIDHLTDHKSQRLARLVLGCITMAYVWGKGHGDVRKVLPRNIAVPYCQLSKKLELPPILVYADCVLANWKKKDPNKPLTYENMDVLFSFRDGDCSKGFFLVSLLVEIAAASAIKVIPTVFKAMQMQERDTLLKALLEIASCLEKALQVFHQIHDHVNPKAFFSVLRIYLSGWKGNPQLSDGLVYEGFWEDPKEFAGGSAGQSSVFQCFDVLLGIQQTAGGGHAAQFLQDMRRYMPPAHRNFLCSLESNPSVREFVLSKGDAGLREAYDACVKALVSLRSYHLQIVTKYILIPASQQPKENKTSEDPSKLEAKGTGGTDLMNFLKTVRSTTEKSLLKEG
Outline: (§3)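 Human IDO activity read colourimetrically, rmTDO activity read fluorometrically; compounds tested in vitro at […]; percent inhibition as mean ± SD, n = 3.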

[4] = target: T3, Tryptophan 2,3-dioxygenase (Ralstonia metallidurans (strain CH34 / ATCC 43123 / DSM 2839)) (UniProt Q1LK00); experiment: Inhibition of Ralstonia metallidurans TDO using L-tryptophan as substrate at 25 uM by fluorimetric method; details: Cupriavidus metallidurans; outline: as §3
T3 sequence (whole entry): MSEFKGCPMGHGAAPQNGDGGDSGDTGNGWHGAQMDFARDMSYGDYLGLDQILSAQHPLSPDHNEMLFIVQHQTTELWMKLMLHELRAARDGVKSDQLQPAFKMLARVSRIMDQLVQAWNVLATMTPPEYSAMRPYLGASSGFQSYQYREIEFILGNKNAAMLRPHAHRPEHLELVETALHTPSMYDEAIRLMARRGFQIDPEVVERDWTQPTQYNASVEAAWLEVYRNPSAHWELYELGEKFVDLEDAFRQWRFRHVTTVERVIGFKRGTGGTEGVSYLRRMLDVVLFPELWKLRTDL

[5] = target: T4, Amine oxidase [flavin-containing] B (Homo sapiens, UniProt P27338); experiment: Inhibition of human recombinant MAOB expressed in baculovirus-infected BTI insect cells by Lineweaver-Burk plot analysis
T4 sequence (P27338 whole entry): T2 sequence (P27338 whole entry)

[6] = target: T4, Amine oxidase [flavin-containing] B; experiment: Inhibition of human recombinant MAOB expressed in baculovirus-infected BTI insect cells after 1 hr by Cheng-Prusoff equation analysis
[7] = target: T5, Amine oxidase [flavin-containing] A (Homo sapiens, UniProt P21397); experiment: as §1; details: 1 h, 10 µM; outline: as §2
T5 sequence (P21397 whole entry): T1 sequence (P21397 whole entry)

Q: With `Cc1cc2c(nn1)-c1cc(OCc3cccc(Cl)c3)ccc1C2=O` as the compound, how does the inhibition at 1 h, 10 µM [1] read?
A: 15%

Q: And the inhibition at 1 h, 10 µM [2]?
A: 93%

Q: And the inhibition [3]?
A: 25%

Q: And the inhibition [4]?
A: 19%

Q: What about the Ki [5] of the same compound?
A: 110 nM

Q: What about the Ki [6] of the same compound?
A: 160 nM

Q: Which results are given for `Cc1cc2c(nn1)-c1cc(OCCCC(F)(F)F)ccc1C2=O`?
A: inhibition (INH) [7]: Not Active; inhibition at 1 h, 10 µM [2]: 92%; inhibition [3]: 19%; inhibition [4]: 31%

Q: For `O=C1c2ccc(OCCCC(F)(F)F)cc2-c2nnc(-c3cccc(C(F)(F)F)c3)cc21`, which “inhibition (INH)” value [7] is on record?
A: Not Active

Q: And the inhibition at 1 h, 10 µM [2]?
A: 57%

Q: What about the inhibition [3] of the same compound?
A: inactive

Q: And the inhibition [4]?
A: 20%

Q: How did the inhibition at 1 h, 10 µM [1] turn out when `Cc1cccc(COc2ccc3c(c2)-c2nnc(C)cc2C3=O)c1` was run?
A: 17%

Q: What about the inhibition at 1 h, 10 µM [2] of the same compound?
A: 90%

Q: What about the inhibition [3] of the same compound?
A: 14%

Q: What about the inhibition [4] of the same compound?
A: 66%

Q: And the Ki [6]?
A: 480 nM

Q: What does the source list for `COc1ccc2c(c1)-c1nnc(-c3cccc(C(F)(F)F)c3)cc1C2=O`?
A: inhibition (INH) [7]: Not Active; inhibition at 1 h, 10 µM [2]: 36%; inhibition [3]: inactive; inhibition [4]: 18%

Q: How did the inhibition at 1 h, 10 µM [1] turn out when `O=C1c2ccc(OCc3ccccc3)cc2-c2nnc(-c3cccc(C(F)(F)F)c3)cc21` was run?
A: 10%

Q: And the inhibition at 1 h, 10 µM [2]?
A: 7%

Q: What about the inhibition [3] of the same compound?
A: 17%

Q: And the inhibition [4]?
A: inactive
